Reference: ChEMBL document CHEMBL3853270, “Influence of Birch Bark Triterpenes on Keratinocytes and Fibroblasts from Diabetic and Nondiabetic Donors” (2016)
Active and inactive are the calls of the source. The calls are words filed in the database; no cut-off is given here.

Experiments:
Format in all cases: functional
Fibroblast [1] = test: Effect on chemokines related gene expression in diabetic adult human primary fibroblasts assessed as WDR26 mRNA levels at 9.81 uM after 6 hrs by qPCR analysis
Keratinocyte [2] = test: Effect on antioxidant related gene expression in non-diabetic adult human primary keratinocytes assessed as SOD2 mRNA levels at 9.81 uM after 6 hrs by qPCR analysis
Fibroblast [3] = test: Effect on transcription factor related gene expression in diabetic adult human primary fibroblasts assessed as JUN mRNA levels at 9.81 uM after 6 hrs by qPCR analysis
Fibroblast [4] = test: Effect on antioxidant related gene expression in diabetic adult human primary fibroblasts assessed as SOD2 mRNA levels at 1.96 uM after 6 hrs by qPCR analysis
Keratinocyte [5] = test: Effect on pro-inflammatory related gene expression in non-diabetic adult human primary keratinocytes assessed as TNF mRNA levels at 1.96 uM after 6 hrs by qPCR analysis
[6] = Effect on wound healing activity in diabetic adult human primary fibroblasts assessed as upregulation of MIF protein levels at 1.96 uM after 24 hrs by bead-based suspension array analysis; details: Fibroblast
Fibroblast [7] = test: Effect on MMP1 mRNA expression levels in non-diabetic young human primary fibroblasts at 9.81 uM after 6 hrs by qPCR analysis
How it was run: (§1)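 Primary dermal fibroblasts from one nondiabetic young, one nondiabetic adult and one diabetic adult donor; 320 000 cells per sample, 6 h at 1.96 or 9.81 μM. RNA measured on a high-throughput qPCR chip. Fold change versus 0.1% DMSO control, four independent experiments, SD, one-way ANOVA with Bonferroni post-test.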

[8] = Effect on wound healing activity in non-diabetic adult human primary fibroblasts assessed as upregulation of soluble ICAM1 protein levels at 1.96 uM after 24 hrs by bead-based suspension array analysis; details: Fibroblast
Fibroblast [9] = test: Effect on adhesion molecules related gene expression in non-diabetic adult human primary fibroblasts assessed as ICAM1 mRNA levels at 1.96 uM after 6 hrs by qPCR analysis
How it was run: (§2)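 Dermal fibroblasts from nondiabetic adult and diabetic adult donors, exposed for 6 h at 1.96 or 9.81 μM. ICAM-1 and VCAM-1 mRNA measured by standard qRT-PCR, n = 3. Fold change versus 0.1% DMSO control, SD, one-way ANOVA with Bonferroni post-test.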

[10] = Effect on wound healing activity in non-diabetic adult human primary fibroblasts assessed as upregulation of MIF protein levels at 1.96 uM after 24 hrs by bead-based suspension array analysis; details: Fibroblast
Fibroblast [11] = test: Effect on antiinflammatory related gene expression in diabetic adult human primary fibroblasts assessed as SOCS3 mRNA levels at 1.96 uM after 6 hrs by qPCR analysis; how it was run: as §1
Keratinocyte [12] = test: Effect on growth factor related gene expression in non-diabetic young human primary keratinocytes assessed as VEGFA mRNA levels at 1.96 uM after 6 hrs by qPCR analysis
How it was run: (§3)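 Primary human keratinocytes (nondiabetic young or adult, diabetic adult donors) were exposed to compound for 6 h, with 0.1% DMSO as solvent control. Total RNA came from 400 000 cells per sample and was assayed on a Fluidigm Biomark high-throughput qPCR chip. Results are fold change vs solvent control, from 2−4 independent experiments on two donors per group, with SD. Groups were compared by one-way ANOVA with Bonferroni post-test.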

Fibroblast [13] = test: Effect on pro-inflammatory related gene expression in non-diabetic young human primary fibroblasts assessed as IL6 mRNA levels at 1.96 uM after 6 hrs by qPCR analysis
Keratinocyte [14] = test: Effect on cellular connection related gene expression in diabetic adult human primary keratinocytes assessed as CLDN4 mRNA levels at 9.81 uM after 6 hrs by qPCR analysis
Fibroblast [15] = test: Effect on growth factor related gene expression in non-diabetic adult human primary fibroblasts assessed as VEGFA mRNA levels at 1.96 uM after 6 hrs by qPCR analysis
How it was run: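 Primary human dermal fibroblasts (young or adult nondiabetic, adult diabetic donor) were treated for 6 h against a 0.1% DMSO solvent control. RNA from 320 000 cells per sample was measured by Fluidigm Biomark high-throughput qPCR. Values are fold change relative to solvent control, from four independent experiments, with SD. One-way ANOVA with Bonferroni post-test was applied.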

Fibroblast [16] = test: Effect on adhesion molecules related gene expression in non-diabetic adult human primary fibroblasts assessed as VCAM1 mRNA levels at 9.81 uM after 6 hrs by qPCR analysis; how it was run: as §2
[17] = Effect on wound healing activity in non-diabetic adult human primary keratinocytes assessed as upregulation of soluble E-selectin protein levels at 1.96 uM after 24 hrs by bead-based suspension array analysis; details: Keratinocyte
Fibroblast [18] = test: Effect on antioxidant related gene expression in diabetic adult human primary fibroblasts assessed as NFE2L2 mRNA levels at 9.81 uM after 6 hrs by qPCR analysis
Fibroblast [19] = test: Effect on antiinflammatory related gene expression in non-diabetic adult human primary fibroblasts assessed as SOCS3 mRNA levels at 1.96 uM after 6 hrs by qPCR analysis; how it was run: as §1
Keratinocyte [20] = test: Effect on AQP3 mRNA expression levels in non-diabetic young human primary keratinocytes at 1.96 uM after 6 hrs by qPCR analysis
How it was run: (§4)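 Primary keratinocytes from nondiabetic young and adult and diabetic adult donors; 400 000 cells per sample, 6 h exposure at 1.96 or 9.81 μM. RNA extracted and read on a high-throughput qPCR chip. Results are fold change versus 0.1% DMSO solvent control from 5−7 independent experiments over two donors per group, SD, one-way ANOVA with Bonferroni post-test.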

Keratinocyte [21] = test: Effect on pro-inflammatory related gene expression in non-diabetic young human primary keratinocytes assessed as PTGS2 mRNA levels at 9.81 uM after 6 hrs by qPCR analysis
Keratinocyte [22] = test: Effect on MMP1 mRNA expression levels in diabetic adult human primary keratinocytes at 9.81 uM after 6 hrs by qPCR analysis; how it was run: as §4
Keratinocyte [23] = test: Effect on cellular connection related gene expression in non-diabetic young human primary keratinocytes assessed as CLDN4 mRNA levels at 9.81 uM after 6 hrs by qPCR analysis
Keratinocyte [24] = test: Effect on antiinflammatory related gene expression in non-diabetic young human primary keratinocytes assessed as NFKBIA mRNA levels at 9.81 uM after 6 hrs by qPCR analysis
[25] = Effect on wound healing activity in diabetic adult human primary keratinocytes assessed as upregulation of IL8 protein levels at 1.96 uM after 24 hrs by bead-based suspension array analysis; details: Keratinocyte
Keratinocyte [26] = test: Effect on pro-inflammatory related gene expression in non-diabetic adult human primary keratinocytes assessed as TNF mRNA levels at 9.81 uM after 6 hrs by qPCR analysis
Fibroblast [27] = test: Effect on antioxidant related gene expression in non-diabetic adult human primary fibroblasts assessed as SOD2 mRNA levels at 1.96 uM after 6 hrs by qPCR analysis
[28] = Effect on wound healing activity in non-diabetic adult human primary keratinocytes assessed as upregulation of RANTES protein levels at 1.96 uM after 24 hrs by bead-based suspension array analysis; details: Keratinocyte
Keratinocyte [29] = test: Effect on growth factor related gene expression in non-diabetic adult human primary keratinocytes assessed as GDF15 mRNA levels at 9.81 uM after 6 hrs by qPCR analysis; how it was run: as §3

With `C=C(C)[C@@H]1CC[C@]2(CO)CC[C@]3(C)[C@H](CC[C@@H]4[C@@]5(C)CC[C@H](O)C(C)(C)[C@@H]5CC[C@]43C)[C@@H]12` [BETULIN] the “fold change (FC)” value (Fibroblast [1]) was 1.2, the “fold change (FC)” value (Keratinocyte [2]) was 1.6 and the “fold change (FC)” value (Fibroblast [3]) was 1.2. For the same molecule, the “fold change (FC)” value (Fibroblast [4]) was 2.2, the “fold change (FC)” value (Keratinocyte [5]) was 3.8 and the Activity [6] was “Active”. For the same molecule, the “fold change (FC)” value (Fibroblast [7]) was 1, the Activity [8] was “Active” and the “fold change (FC)” value (Fibroblast [9]) was 144. The Activity [10] was “Active”, the “fold change (FC)” value (Fibroblast [11]) was 2 and the “fold change (FC)” value (Keratinocyte [12]) was 1.3. The “fold change (FC)” value (Fibroblast [13]) was 45, the “fold change (FC)” value (Keratinocyte [14]) was 2.1 and the “fold change (FC)” value (Fibroblast [15]) was 1.4. The “fold change (FC)” value (Fibroblast [16]) was 53.7, the Activity [17] was “Active” and the “fold change (FC)” value (Fibroblast [18]) was 1.5. For the same molecule, the “fold change (FC)” value (Fibroblast [19]) was 24.4, the “fold change (FC)” value (Keratinocyte [20]) was 0.9 and the “fold change (FC)” value (Keratinocyte [21]) was 1.5. The “fold change (FC)” value (Keratinocyte [22]) was 1.8, the “fold change (FC)” value (Keratinocyte [23]) was 1.9 and the “fold change (FC)” value (Keratinocyte [24]) was 1.6. The Activity [25] was “Active”, the “fold change (FC)” value (Keratinocyte [26]) was 6.1 and the “fold change (FC)” value (Fibroblast [27]) was 18. For the same molecule, the Activity [28] was “Active” and the “fold change (FC)” value (Keratinocyte [29]) was 1.
